# PREPL inhibitor: PREPL enzyme inhibitors, primary screen, biochemical, fluorescence polarization; AID 2751, 2010; recombinant PREPL, fluorescence polarization activity-based probe; Prolyl endopeptidase-like (Homo sapiens), Q4J6C6; inhibition, % at 5.96 µM; 0.68% of 320,000 active; in the data active = inhibition above about 43%;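 also: 0% = enzyme with DMSO and 100% = wells lacking enzyme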
# Target sequence (Q4J6C6 whole entry, looked up): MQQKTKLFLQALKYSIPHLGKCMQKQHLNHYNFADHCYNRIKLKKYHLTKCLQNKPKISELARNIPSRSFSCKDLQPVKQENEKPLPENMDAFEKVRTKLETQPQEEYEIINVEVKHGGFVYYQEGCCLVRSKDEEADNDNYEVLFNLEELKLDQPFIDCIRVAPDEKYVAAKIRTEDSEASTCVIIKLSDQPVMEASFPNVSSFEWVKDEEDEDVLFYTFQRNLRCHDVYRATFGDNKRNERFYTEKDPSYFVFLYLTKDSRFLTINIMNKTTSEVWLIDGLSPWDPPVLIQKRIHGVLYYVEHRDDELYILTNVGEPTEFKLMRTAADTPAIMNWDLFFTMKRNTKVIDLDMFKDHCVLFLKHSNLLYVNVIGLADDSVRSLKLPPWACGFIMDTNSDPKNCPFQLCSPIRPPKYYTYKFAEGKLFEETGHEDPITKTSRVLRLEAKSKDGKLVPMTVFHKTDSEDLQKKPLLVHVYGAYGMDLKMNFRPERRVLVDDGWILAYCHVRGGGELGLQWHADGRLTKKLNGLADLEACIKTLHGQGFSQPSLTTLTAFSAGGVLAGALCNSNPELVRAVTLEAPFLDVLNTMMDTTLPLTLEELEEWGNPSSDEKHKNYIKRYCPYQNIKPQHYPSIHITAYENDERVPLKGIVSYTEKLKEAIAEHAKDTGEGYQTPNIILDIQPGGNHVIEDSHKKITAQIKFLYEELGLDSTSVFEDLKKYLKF
# CHOP inhibitor: inhibitors of CHOP promoter induction, primary screen, cell-based, unfolded protein response, luciferase reporter; CHO-K1 CHOP-promoter luciferase, tunicamycin-induced, 15-18 h; 3.8% of 220,000 active; inhibition, % at 10 µM; AID 2732, 2010;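 active = compounds that reduced the stress-induced luciferase reporter signal by more than about 70% of percent inhibition, limit read from the data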;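 also: 0% = tunicamycin plus vehicle and 100% = wells without tunicamycin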
# T cruzi repl: inhibitors of intracellular T. cruzi growth, primary screen, luminescence, NIH3T3 host cells | T. cruzi beta-gal in NIH3T3, 90 h | inhibition, % (concentration not given with the values) | 1.4% of 300,000 active | AID 1885, 2009;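 active = mean inhibition across valid replicates above about 55%, limit read from the data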;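 also: signal also drops with host cell toxicity which is not excluded here; 0% = plate median of DMSO wells and 100% = zero luminescence signal; higher percent means less beta-gal luminescence so fewer parasites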
#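 System – NIH/3T3 host cells with β-galactosidase reporter T. cruzi · Doses – single 50 nL compound addition per well in DMSO · Reagent – 5000 T. cruzi trypomastigotes/well · Medium – Low-serum DMEM with 2% FBS · Timing – ≥90 h infection period, 3 h prior cell attachment · Evaluation – parasite load inhibition, % · Technique – GalScreen luminescence, 60 min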
# CSC inhib: cancer stem cell viability inhibitors, primary screen, luminescence. 1.1% of 300,000 active. inhibition, % at 7.5 µM. cancer stem cell-like cells viability; in the data active = inhibition above about 75%; tested in HMLE shEcad cells
# NR3A LBD binder: binders of NR3A ligand-binding domain, primary screen, biophysical, differential scanning fluorimetry, uHTS; 2.5% of 340,000 active; Tm shift relative to glycine control, % at 25 µM; Glutamate receptor ionotropic, NMDA 3A (GRIN3A) ligand-binding domain; NR3A LBD differential scanning fluorimetry, Tm shift; 0% = protein alone, 100% = glycine-bound protein; AID 1259313, 2017;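 active = melting temperature shift of at least 10% of the positive control shift, at one fixed dose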
# Beta cell apopt: inhibitors of cytokine-induced beta cell apoptosis, primary screen, luminescence. AID 435005, 2010. INS-1E cytokine-induced death, ATP luminescence, 48 h; percent of positive-control rescue, neutral wells zero. 0.8% of 300,000 active. protection from apoptosis, % (concentration not given with the values);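 active = Every replicate reaches about 75%, or at least half do and their mean reaches it too, limit read from the data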;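 also: 0% = cytokine-treated negative control wells and 100% = positive control rescue; higher means more ATP so stronger rescue from cytokine killing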
# * marks the source's active call; other numbers are inactive results; nt = no result shown. Rows were chosen to be rich in hits. Some 6.7% of all compounds tested hit in one or more screens of this group.
SMILES,PREPL inhibitor,CHOP inhibitor,T cruzi repl,CSC inhib,NR3A LBD binder,Beta cell apopt
Cc1cc(NS(=O)(=O)c2ccc(NC(=S)NC(=O)c3ccc(F)cc3)cc2)no1,-8,-1,12,-6,14*,1
COc1ccccc1OCC(=O)NCC1CCCN(Cc2cnn(C)c2C)C1 (stereo unspecified),-5,nt,18,-9,1,nt
Cc1c(C(=O)Nc2nc(-c3ccccn3)cs2)oc2ccccc12,4,nt,nt,109*,-4,84*
O=C(NC1CCCCC1)c1cccc(Cn2cc(Cl)cn2)c1,-1,28,-1,-7,5,nt
Cc1nc(SCCc2nc3ccccc3[nH]2)c2oc3ccccc3c2n1,3,nt,nt,nt,-1,-6
Cc1cccc(NC(=O)CSc2ncnc3sc(C)cc23)c1,-13,nt,-3,2,-12,-1
CN(Cc1ccco1)c1ncnc2ccc(-c3ccc4c(ccn4C)c3)cc12,30,nt,nt,84*,-7,20
CS(=O)(=O)c1ccc(Sc2nc3ccccc3s2)c([N+](=O)[O-])c1,7,6,4,nt,-16,-24
CCOC(=O)c1c(NC(=O)Cn2c(C)nc3ccccc32)sc2c1CCC2,14,48,28,11,1,-1
O=C(CCCOc1ccccc1)Nc1ccc(Br)cc1,-36,nt,-6,-5,-8,-4
O=C1CN(C(=O)NCC(=O)N[C@@H](C(=O)O)c2ccccc2)c2ccccc2N1,14,nt,-4,-1,3,-4
O=C(CSc1nnc(SCc2cccc3ccccc23)s1)Nc1ccc(C(=O)O)cc1,-53,9,-6,-3,-19,-14
O=C(c1ccccc1)N1CCN(C(=O)c2nn3c(C(F)(F)F)cc(-c4ccccc4)nc3c2Br)CC1,-1,nt,-12,5,-1,-7
c1ccc(Nc2nc(-c3ccccc3)nc3ccccc23)cc1,0,nt,27,49,11*,15
CCOc1ccc2nc(NC(=O)C3CCN(S(=O)(=O)c4cnc[nH]4)CC3)sc2c1,0,-26,-3,nt,-4,-3
O=C(Nc1cccc(Cl)c1)Nc1nccs1,3,-22,-16,27,31*,-5
O=C(N/N=C/c1ccc(OCc2ccccc2)cc1)c1cccs1,-7,66,4,10,21*,-2
CN1CCN(CC2(O)CCN(S(=O)(=O)c3ccc(Cl)cc3)CC2)CC1,2,23,72*,-5,1,0
CCC(=O)c1ccc(OCc2ccccc2)c(OC)c1,8,36,6,nt,11*,13
O=C(CN1C(=O)C2C3C=CC(C3)C2C1=O)OCC(=O)c1ccc(Cl)c([N+](=O)[O-])c1 (stereo unspecified),11,nt,-23,4,-2,-1
CCCOCc1ccc(O)c2ncccc12,5,-24,57*,32,-1,107*
O=C(CCCN1C(=O)NC2(CCCC2)C1=O)Nc1cccc(S(=O)(=O)N2CCOCC2)c1,nt,nt,nt,nt,2,nt
Cc1cc(C)nc(Nc2n[nH]c(COc3ccc(Cl)cc3)n2)n1,-9,93*,-1,2,2,9
O=C1[C@H](Cc2ccccc2)NCCCC[C@@H](c2ccc(Cl)cc2)N1Cc1ccc(Cl)cc1,nt,nt,nt,nt,-19,nt
O=C(CN1CCC(n2nnc3cc(C(F)(F)F)ccc32)CC1)Nc1ccc2c(c1)CCC2,-6,78*,48,-5,-2,3
Cn1c(CN2CCCC(C(=O)c3ccc4c(c3)OCO4)C2)nc2ccccc21 (stereo unspecified),7,18,73*,-3,0,-10
CC(C)NC(=O)C1CCCN(S(=O)(=O)c2cccs2)C1 (stereo unspecified),3,-32,-1,1,11*,2
COc1ccc(NS(=O)(=O)c2ccc(N3CCOCC3)c(N)c2)cc1,2,nt,nt,26,4,76*
Cc1ccc(N2CC(C(=O)N3CCC(C(=O)Nc4ccc(Br)cc4)CC3)CC2=O)cc1 (stereo unspecified),-2,nt,-10,-6,-17,6

# Screening data: PubChem, several laboratories
